Assay results: ChEMBL document CHEMBL1157805, “Virtual screening, selection and development of a benzindolone structural scaffold for inhibition of lumazine synthase” (Bioorg Med Chem, 2010)

Tests used:
[1] = Inhibition of Mycobacterium tuberculosis recombinant riboflavin synthase at […] state after 30 mins by fluorescence assay
How it was run: (§1)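 Recombinant M. tuberculosis riboflavin synthase (1 μM) in 100 mM Tris-HCl pH 7.0, 100 mM NaCl, 5 mM DTT, 2% DMSO. 6,7-Dimethyl-8-ribityllumazine substrate was varied 3–60 μM and inhibitor 0–200 μM. Reactions were started with substrate. Riboflavin formation was monitored at 470 nm for 30 min at 27 °C. Velocity–substrate data for all inhibitor levels were fitted by nonlinear regression to alternative inhibition models.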

[2] = target: T1, 6,7-dimethyl-8-ribityllumazine synthase (Mycobacterium tuberculosis, UniProt P9WHE9); assay: Inhibition of Mycobacterium tuberculosis recombinant lumazine synthase at enzyme-inhibitor complex state after 30 mins by fluorescence assay
T1 sequence (P9WHE9 whole entry): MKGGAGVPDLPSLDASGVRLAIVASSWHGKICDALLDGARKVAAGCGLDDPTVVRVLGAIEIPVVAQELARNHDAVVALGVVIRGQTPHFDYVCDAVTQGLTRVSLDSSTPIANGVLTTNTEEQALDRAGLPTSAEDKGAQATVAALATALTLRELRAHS
How it was run: (§2)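 Recombinant M. tuberculosis lumazine synthase (2 μM) in 100 mM Tris-HCl pH 7.0, 100 mM NaCl, 5 mM DTT, 2% DMSO. Dihydroxybutanone phosphate was fixed at 100 μM, pyrimidinedione substrate varied 3–100 μM, and inhibitor 0–200 μM. Reactions were started with the pyrimidinedione substrate. Lumazine formation was read at 408 nm for 30 min at 27 °C. Velocity–substrate data were fitted by nonlinear regression to alternative inhibition models.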

[3] = target: T1, 6,7-dimethyl-8-ribityllumazine synthase; assay: Inhibition of Mycobacterium tuberculosis recombinant lumazine synthase at enzyme-substrate-inhibitor complex state after 30 mins by fluorescence assay; how it was run: as §2
[4] = Inhibition of Mycobacterium tuberculosis recombinant riboflavin synthase at enzyme-substrate-inhibitor complex state after 30 mins by fluorescence assay; how it was run: as §1

| SMILES | Ki [1] | Ki [2] | Ki [3] | Ki [4] |
| --- | --- | --- | --- | --- |
| O=C1Nc2ccc(S(=O)(=O)NCCCCC(F)(F)P(=O)(O)O)c3cccc1c23 | 4.1 µM | 832 µM | 518 µM | > 1000 µM |
| O=C(O)CNS(=O)(=O)c1ccc2c3c(cccc13)C(=O)N2 |  | 70 µM |  |  |
| O=C1Nc2ccc(S(=O)(=O)NCCOP(=O)(O)O)c3cccc1c23 |  | 260 µM |  |  |
| O=C1Nc2ccc(S(=O)(=O)NCCCCCCOP(=O)(O)O)c3cccc1c23 | 9.8 µM |  | 723 µM | 898 µM |
| O=C1Nc2ccc(S(=O)(=O)NCCCOP(=O)(O)O)c3cccc1c23 |  | 99 µM |  |  |
| CCOC(=O)C(=O)Nc1c(Cl)[nH]c(=O)[nH]c1=O |  | 832 µM |  |  |
| O=C1Nc2ccc(S(=O)(=O)NCCCCOP(=O)(O)O)c3cccc1c23 |  | 38 µM |  |  |
